From ChEMBL document CHEMBL3091314, “Synthesis, cytotoxic evaluation and molecular docking study of 2-alkylthio-4-(2,3,4-trimethoxyphenyl)-5-aryl-thiazoles as tubulin polymerization inhibitors” (Bioorg Med Chem, 2013)
Active and inactive are the calls of the source. The calls are words filed in the database; no cut-off is given here.

Experiments:
[1] = system: NIH3T3; assay: Cytotoxicity against mouse NIH/3T3 cells after 48 hrs by MTT assay; assay type: cell-based; conditions: NIH3T3, 48 h
Outline: (§1)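 Cells grown in RPMI-1640 with 10% heat-inactivated FBS, penicillin and streptomycin, seeded at 8000–10,000 viable cells/well and left 48 h to attach. Exposed to 0.001–100 µM compound (DMSO final <0.1%) for 24 or 48 h depending on cell line. MTT (5 mg/ml in PBS) added for 4 h at 37 °C, formazan dissolved in DMSO, absorbance read at 550 nm against 690 nm. Triplicates; IC50 by nonlinear regression, mean ± SD.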

[2] = system: AGS; assay: Cytotoxicity against human AGS cells after 48 hrs by MTT assay; assay type: functional, cell-based; outline: as §1
[3] = system: HT-29; assay: Cytotoxicity against human HT-29 cells after 48 hrs by MTT assay; assay type: functional, cell-based; conditions: HT-29, 48 h; outline: as §1
[4] = species on record: Ovis aries; assay: Inhibition of sheep brain tubulin polymerization at 10 uM after 15 mins
Outline: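 Purified tubulin (12 µM) preincubated 15 min with compound at 10 µM final in PEM buffer (100 mM PIPES pH 6.9, 1 mM MgSO4, 1 mM EGTA), then cooled to 0 °C. GTP added to 1 mM final; assembly started by warming from 0 to 37 °C and followed by absorbance at 350 nm. Duplicate experiments; CA-4 as positive control.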

[5] = system: MCF7; assay: Cytotoxicity against human MCF7 cells after 48 hrs by MTT assay; assay type: functional, cell-based; conditions: MCF7, 48 h; outline: as §1
[6] = system: NIH3T3; assay: Cell cycle arrest in mouse NIH/3T3 cells assessed as accumulation at S phase at 50 uM after 24 hrs using propidium iodide staining by flow cytometric analysis (reference value: 24.39%); assay type: cell-based; conditions: nih3t3, 24 h
Outline: (§2)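 NIH-3T3 cells treated with 25 or 50 µM for 24 h. Collected by centrifugation, fixed in 75% ethanol at 4 °C for 0.5 h, then resuspended in PBS with 0.1% Triton X-100, 10 µg/mL propidium iodide and 100 µg/mL RNase A at 37 °C for 0.5 h. DNA content read on a FACSCalibur flow cytometer. CA-4 (0.05 µM) served as positive control.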

[7] = system: NIH3T3; assay: Cell cycle arrest in mouse NIH/3T3 cells assessed as accumulation at G2/M phase at 50 uM after 24 hrs using propidium iodide staining by flow cytometric analysis (reference value: 35.70%); assay type: cell-based; conditions: nih3t3, 24 h; outline: as §2
[8] = system: NIH3T3; assay: Cell cycle arrest in mouse NIH/3T3 cells assessed as accumulation at G0/G1 phase at 50 uM after 24 hrs using propidium iodide staining by flow cytometric analysis (reference value: 39.91%); assay type: cell-based; conditions: nih3t3, 24 h; outline: as §2
[9] = system: NIH3T3; assay: Cell cycle arrest in mouse NIH/3T3 cells assessed as accumulation at S phase at 25 uM after 24 hrs using propidium iodide staining by flow cytometric analysis (reference value: 24.39%); assay type: cell-based; conditions: nih3t3, 24 h; outline: as §2
[10] = system: NIH3T3; assay: Cell cycle arrest in mouse NIH/3T3 cells assessed as accumulation at G2/M phase at 25 uM after 24 hrs using propidium iodide staining by flow cytometric analysis (reference value: 35.70%); assay type: cell-based; conditions: nih3t3, 24 h; outline: as §2
[11] = system: NIH3T3; assay: Cell cycle arrest in mouse NIH/3T3 cells assessed as accumulation at G0/G1 phase at 25 uM after 24 hrs using propidium iodide staining by flow cytometric analysis (reference value: 39.91%); assay type: cell-based; conditions: nih3t3, 24 h; outline: as §2

Row | tubulin polymerization inhibition (active/inactive) [4] | Activity [6] [%] | Activity [7] [%] | Activity [8] [%] | Activity [9] [%] | Activity [10] [%] | Activity [11] [%] | SMILES | IC50 [1] [µM] | IC50 [2] [µM] | IC50 [3] [µM] | IC50 [5] [µM]
1 | – | – | – | – | – | – | – | COc1ccc(-c2nc(SC)sc2-c2ccc(F)cc2)c(OC)c1OC | 42.1 | 97.8 | 80.3 | –
2 | – | – | – | – | – | – | – | COc1ccc(-c2nc(SCc3ccccc3)sc2-c2ccccc2)c(OC)c1OC | 56.5 | 38.5 | 46 | 27.3
3 | – | – | – | – | – | – | – | COc1ccc(-c2nc(SC)sc2-c2ccccc2)c(OC)c1OC | 22.1 | 27.2 | 77.9 | –
4 | – | – | – | – | – | – | – | COc1ccc(-c2nc(SC)sc2-c2ccc(Cl)cc2)c(OC)c1OC | 95.7 | > 100 | > 100 | –
5 | – | – | – | – | – | – | – | COc1ccc(-c2nc(SC)sc2-c2ccc([N+](=O)[O-])cc2)c(OC)c1OC | > 100 | > 100 | 45.3 | –
6 | Active | 26.67 | 57.41 | 15.92 | 28.12 | 37.64 | 34.24 | COc1ccc(-c2nc(SCc3ccccc3)sc2-c2ccc(Cl)cc2)c(OC)c1OC | 20.5 | 15.8 | 8.9 | 12.6
7 | Active | – | – | – | – | – | – | COc1ccc(-c2nc(SCc3ccccc3)sc2-c2ccc(F)cc2)c(OC)c1OC | 41.5 | 18.1 | 18.5 | 18.5
8 | Active | – | – | – | – | – | – | COc1ccc(-c2nc(SCc3ccccc3)sc2-c2ccc([N+](=O)[O-])cc2)c(OC)c1OC | 16.3 | 13.8 | 33.8 | 11

Row | SMILES | tubulin polymerization inhibition (active/inactive) [4] | Activity [6] [%] | Activity [7] [%] | Activity [8] [%] | Activity [9] [%] | Activity [10] [%] | Activity [11] [%] | IC50 [1] [µM] | IC50 [2] [µM] | IC50 [3] [µM] | IC50 [5] [µM]
9 | COc1ccc(/C=C\c2cc(OC)c(OC)c(OC)c2)cc1O [COMBRETASTATIN A4] | Active | – | – | – | – | – | – | 0.097 | 0.064 | 1.58 | 0.67
